IC50, ED50 and Activity data for 37 molecules are collected here from ChEMBL document CHEMBL1140297, “Discovery of novel and potent small-molecule inhibitors of NO and cytokine production as antisepsis agents: synthesis and biological activity of alkyl 6-(N-substituted sulfamoyl)cyclohex-1-ene-1-carboxylate” (J Med Chem, 2005).

Assay [1] deals with RAW264.7. Briefly: Inhibition of LPS-induced nitric oxide production in mouse RAW264.7 cells. In kind it is functional, cell-based. The procedure, abridged: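 RAW264.7 macrophages were plated at 1 × 10⁵ cells/well and cultured overnight. Cells were exposed to 10 ng/mL LPS with graded compound concentrations for 20 h at 37 °C, 5% CO₂, in phenol red-free RPMI1640 containing 1% heat-inactivated FBS. Supernatant nitrite was read fluorometrically with DAN followed by NaOH (ex 355/em 460 nm). IC50 is the concentration halving NO versus control; mean ± SD of two or three experiments.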

In assay [2] the test system is RAW264.7. Briefly: Inhibition of LPS-induced IL6 production in mouse RAW264.7 cells by ELISA. The assay is classed as functional, cell-based. In a few lines:
(§1)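 RAW264.7 cells (grown in RPMI1640 with 10% heat-inactivated FBS) were seeded at 1 × 10⁵ cells/well and left overnight. They were then stimulated with 10 ng/mL LPS (E. coli O111:B4) plus a range of compound concentrations for 20 h at 37 °C in phenol red-free RPMI1640 with 1% FBS. TNF-α and IL-6 in the supernatant were measured by ELISA.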
In general terms: ELISA stands for enzyme-linked immunosorbent assay.

Assay [3] has as its system RAW264.7. In words: Inhibition of LPS-induced TNFalpha production in mouse RAW264.7 cells by ELISA. The assay is classed as functional, cell-based. In a few lines:
as §1

The subject of assay [4] is Mus musculus. Briefly: Survival of LPS-challenged intravenously dosed BALB/c mouse endotoxin shock model. The assay is classed as functional. Particulars: iv. The procedure, abridged: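 Female BALB/c mice (6-week-old, 15-21 g), acclimated at least one week. Compound dissolved in 10% (w/v) glucuronylglucosyl-β-cyclodextrin sodium salt, given iv at 0.3-3 mg/kg 1 h before lethal LPS (E. coli O111:B4, 7 mg/kg ip, in saline). Survival recorded for 7 days; 10 mice per group; Tarone's test with simple closed step-down method vs vehicle; ED50 as minimum effective dose.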

The test system of assay [5] is Mus musculus. In words: Suppression of serum IL1-beta level in LPS-challenged BALB/c mouse endotoxin shock model at 0.1 to 3 mg/kg, iv. The assay is classed as functional, organism-based. In a few lines: (§2)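 Female BALB/c mice (6-week-old) received compound iv at 0.1–3 mg/kg in 10% glucuronylglucosyl-β-cyclodextrin, 1 h before LPS 7 mg/kg ip. Serum was collected at 1 h for TNF-α, 2 h for IL-6 and 6 h for IL-1β, then assayed by ELISA. n = 8 mice; means ± SE; one-tailed Williams or Shirley-Williams test versus vehicle.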

For assay [6], the system named is Mus musculus. Briefly: Survival of LPS-challenged BALB/c mouse endotoxin shock model at 3 mg/kg, iv. The assay is classed as functional, organism-based. The arrangement: dose 3 mg/kg. The procedure, abridged:
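Female BALB/c mice (6-week-old, acclimated at least 1 week) were given compound iv in 10% glucuronylglucosyl-β-cyclodextrin 1 h before a lethal LPS challenge (7 mg/kg ip). Survival was recorded for 7 days, with 10 mice per group. Survival was analysed by Tarone's test with a closed step-down method versus vehicle.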

Assay [7] has as its system Mus musculus. Briefly: Suppression of serum TNF-alpha level in LPS-challenged BALB/c mouse endotoxin shock model at 0.1 to 3 mg/kg, iv. In kind it is functional, organism-based. The procedure, abridged: as §2
Assay [8] deals with Mus musculus. Briefly: Suppression of serum nitric oxide level in LPS-challenged BALB/c mouse endotoxin shock model at 0.1 to 3 mg/kg, iv. In kind it is functional, organism-based. In a few lines: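 Female BALB/c mice were dosed iv at 0.1–3 mg/kg (10% glucuronylglucosyl-β-cyclodextrin vehicle) 1 h before LPS 7 mg/kg ip. Serum was taken at 6 h. Nitrate was reduced to nitrite with Aspergillus nitrate reductase and β-NADPH for 20 min, then read with DAN/HCl and NaOH fluorescence (ex 355/em 460 nm) against a sodium nitrite standard curve. n = 8 mice; means ± SE.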

In assay [9] the test system is Mus musculus. In words: Suppression of serum IL6 level in LPS-challenged BALB/c mouse endotoxin shock model at 0.1 to 3 mg/kg, iv. The assay is classed as functional, organism-based. The procedure, abridged: as §2

Each structure is given as a SMILES string. The source made the active and inactive calls. The rule behind the calls is not given here.

The IC50 is the concentration at which inhibition is half-maximal. A high value points to weaker potency in that assay. In the assay with RAW264.7 [1], `CCOC(=O)C1=CCCCC1S(=O)(=O)N(C)c1ccc(Cl)cc1F` (stereo unspecified) returned an IC50 of 230 nM.

As to `O=C(OCCO)C1=CCCCC1S(=O)(=O)Nc1ccc(F)cc1F` (stereo unspecified), in the assay with RAW264.7 [1], half-maximal inhibition (IC50) required 330 nM.

On to `CCOC(=O)C1=CCCCC1S(=O)(=O)Nc1nccs1` (stereo unspecified), for which the IC50 in the assay on RAW264.7 [1] is > 10000 nM.

`CCOC(=O)C1=CCCCC1S(=O)(=O)Nc1c(F)cccc1F` (stereo unspecified) showed an IC50 in the assay on RAW264.7 [1] of 160 nM.

In the assay on RAW264.7 [1], `CCOC(=O)C1=CCCCC1S(=O)(=O)Nc1cccc(F)c1` (stereo unspecified) gave a half-inhibitory concentration (IC50) of 150 nM.

For the molecule `CCOC(=O)C1=CCCCC1S(=O)(=O)Nc1ccccc1` (stereo unspecified), in the assay with RAW264.7 [1], half-maximal inhibition (IC50) was put at 260 nM.

Regarding `C/C=C(\C(=O)OCC)C(CCC)S(=O)(=O)Nc1ccc(F)cc1Cl` (stereo unspecified), the IC50 with RAW264.7 [1] came out at 2600 nM.

In the assay on RAW264.7 [1], `CCOC(=O)C1=CCCCC1S(=O)(=O)Nc1ccc(Cl)cc1Cl` (stereo unspecified) came in with an IC50 of 20 nM.

`O=C1C2=C(CCCC2)S(=O)(=O)N1c1ccc(F)cc1`: the IC50 in the assay with RAW264.7 [1] is 4100 nM.

In the case of `CCOC(=O)C1=C(S(=O)(=O)Nc2ccc(F)cc2)CCCC1`, the IC50 with RAW264.7 [1] worked out at 1400 nM.

For the molecule `CCOC(=O)C1=CCCCC1S(=O)(=O)Nc1ccc(F)cc1` (stereo unspecified), in the assay with RAW264.7 [1], inhibition was half-maximal at 110 nM (IC50).

On to `CCOC(=O)C1=CCCCC1S(=O)(=O)Nc1ccccc1F` (stereo unspecified), for which the midpoint of inhibition in the assay on RAW264.7 [1], the IC50, lay at 75 nM.

As for `CCOC(=O)c1ccccc1S(=O)(=O)Nc1ccc(F)cc1Cl`, the IC50 with RAW264.7 [1] was > 10000 nM.

Regarding `CCOC(=O)C1=CCCCC1S(=O)(=O)Nc1cccc(Cl)c1` (stereo unspecified), in the assay with RAW264.7 [1], the IC50 amounted to 66 nM.

On to `CCCOC(=O)C1=CCCCC1S(=O)(=O)Nc1ccc(F)cc1F` (stereo unspecified), for which the IC50 in the assay with RAW264.7 [1] was 29 nM.

As to `CCOC(=O)C1=CCCCC1S(=O)(=O)Nc1ccc(F)cc1F` (stereo unspecified), the IC50 with RAW264.7 [1] was determined as 16 nM.

The molecule `CCOC(=O)C1=CCCCC1S(=O)(=O)Nc1ccc(C)cc1Cl` (stereo unspecified) yielded an IC50 in the assay on RAW264.7 [1] of 41 nM.

As for `CCOC(=O)C1=CCCCC1S(=O)(=O)Nc1ccc(F)cc1Cl` (stereo unspecified), the IC50 in the assay with RAW264.7 [2] came to 2.5 nM; in the assay with RAW264.7 [3] it was 3.4 nM; with RAW264.7 [1] it was 3.2 nM.

For the molecule `CCOC(=O)C1=C(S(=O)(=O)Nc2ccccc2)CCCC1`, in the assay on RAW264.7 [1], the IC50 was > 8200 nM.

On to `CCOC(=O)C1=CCCCC1S(=O)(=O)Nc1nncs1` (stereo unspecified), for which the IC50 with RAW264.7 [1] is > 10000 nM.

Turning to `CCOC(=O)C1=CCCC[C@@H]1S(=O)(=O)Nc1ccc(F)cc1Cl`, the results for the IC50 with RAW264.7 [2], in the assay on RAW264.7 [3] and with RAW264.7 [1] were 480 nM, 740 nM and 640 nM, respectively.

On to `CCOC(=O)C1=CCCCCC1S(=O)(=O)Nc1ccc(F)cc1Cl` (stereo unspecified), for which inhibition in the assay with RAW264.7 [1] was half-maximal at 240 nM (IC50).

`CCOC(=O)C1=CCCCC1S(=O)(=O)Nc1ccc(Cl)cc1F` (stereo unspecified): the concentration for half-maximal inhibition (IC50) in the assay on RAW264.7 [2] turned out to be 170 nM; with RAW264.7 [3], 230 nM; in the assay on RAW264.7 [1] it was 160 nM.

Molecule `CCOC(=O)C1=CCCCC1S(=O)(=O)Nc1ccc(Cl)cc1` (stereo unspecified) displayed an IC50 in the assay on RAW264.7 [1] of 400 nM.

With `CCCCOC(=O)C1=CCCCC1S(=O)(=O)Nc1ccc(F)cc1F` (stereo unspecified), in the assay on RAW264.7 [1], it took 140 nM to reach half-maximal inhibition (IC50).

Molecule `CC(C)COC(=O)C1=CCCCC1S(=O)(=O)Nc1ccc(F)cc1F` (stereo unspecified) gave an IC50 in the assay on RAW264.7 [1] of 49 nM.

With `CCOC(=O)C1=CCCCC1S(=O)(=O)Nc1cc(F)c(F)cc1F` (stereo unspecified), in the assay on RAW264.7 [1], the IC50 came to 30 nM.

`CCOC(=O)C1=CCCCC1S(=O)(=O)Nc1cccc(F)c1F` (stereo unspecified): 140 nM corresponded to half-maximal inhibition in the assay on RAW264.7 [1] (IC50).

In the assay with RAW264.7 [1], `COC(=O)C1=CCCCC1S(=O)(=O)Nc1ccc(F)cc1F` (stereo unspecified) had an IC50 of 57 nM.

As usually defined, the ED50 is the dose at which the effect has come halfway, by size or by number of responders. Low values mean greater potency, high ones weaker potency. In turn, `CCOC(=O)C1=CCCC[C@H]1S(=O)(=O)Nc1ccc(F)cc1Cl` [RESATORVID] returned an ED50 with Mus musculus [4] of 0.3 mg/kg. For the same molecule, the outcome with Mus musculus [5], with Mus musculus [6], with Mus musculus [7], in the assay with Mus musculus [8] and in the assay on Mus musculus [9] was Active. The values for the IC50 in the assay on RAW264.7 [2], in the assay with RAW264.7 [3] and in the assay on RAW264.7 [1] were 1.3 nM, 1.9 nM and 1.8 nM, respectively.

For `CCOC(=O)C1=CCCCC1S(=O)(=O)Nc1ccc(C#N)cc1Cl` (stereo unspecified), in the assay with RAW264.7 [1], inhibition was half-maximal at 1600 nM (IC50).

Molecule `CC(C)OC(=O)C1=CCCCC1S(=O)(=O)Nc1ccc(F)cc1F` (stereo unspecified) returned a half-maximal inhibitory concentration (IC50) with RAW264.7 [1] of 110 nM.

As for `CCOC(=O)C1=CCCC1S(=O)(=O)Nc1ccc(F)cc1Cl` (stereo unspecified), the IC50 with RAW264.7 [1] is 110 nM.

On to `CCOC(=O)C1=CCCCC1S(=O)(=O)Nc1ccccc1Cl` (stereo unspecified), for which the IC50 in the assay on RAW264.7 [1] was 12 nM.

Regarding `CCOC(=O)C1=C(S(=O)(=O)Nc2ccc(Cl)cc2F)CCCC1`, inhibition in the assay with RAW264.7 [1] was half-maximal at 1700 nM (IC50).

In the assay on RAW264.7 [1], `CCOC(=O)C1=CCCCC1S(=O)(=O)Nc1ccccc1CC` (stereo unspecified) yielded an IC50 of 130 nM.

In the assay with RAW264.7 [1], `CCOC(=O)C1=CCCCC1S(=O)(=O)Nc1ccccc1C(=O)OC` (stereo unspecified) showed an IC50 of 1100 nM.
